Consider 7 molecules from PubChem BioAssay.

Assay [1] is described as follows: inhibitors of TNFa-induced NFkB p65 translocation, primary screen, imaging, HUVEC, MLSMR starter and 10KST1 sets (AID 438;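 active = inhibition above 20% together with a positive visual image hit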;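 also: compound added about 3h40 before a 20 min TNFalpha stimulation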;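 as to inhibition: signal is the nuclear over cytoplasmic p65 intensity ratio per well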). The settings on record: HUVEC TNFa-induced p65 nuclear translocation; cell count: measured here: nuclei count (cytotoxicity indicator), at 2.08 µM; inhibition: at 2 µM, stronger effect = higher value, 0% TNFa-plus-vehicle, 100% no-TNFa wells.
The nature of assay [2]: endothelial E-selectin expression blockers – imaging, HUVEC, immunofluorescence, MLSMR starter and 10KST1 sets, primary screen (AID 487;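 active = visually confirmed hit in the image check and inhibition above 20%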;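 as to inhibition: signal is fraction of cell area covered by stained E-selectin grains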;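 as to nuclei count: 100% = median nuclei count of all wells on the same plate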). The note with it: HUVEC TNFalpha-induced E-selectin immunofluorescence imaging, at 2 µM; inhibition: stronger effect = higher value; nuclei count: measured here: cell number, toxicity.
Assay [3] in a line: Primary imaging screen for DUSP6 inhibitors that restore phospho-Erk in transfected HeLa cells, chemical complementation (AID 609;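 active = compounds giving at least 50% inhibition in the cell-based MKP-3 phosphatase rescue imaging test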;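 as to inhibition: phospho-Erk level distribution per well compared with pooled transfected vehicle control wells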). The note with it: HeLa MKP-3 transfected, phospho-Erk imaging KS statistic, at 10 µM, cells stimulated with TPA for 15 min.
The target in assay [4] is Dual specificity protein phosphatase 6 (Homo sapiens) (UniProt Q16828). Described as above. The settings on record: HeLa MKP-3 transfected, phospho-Erk imaging KS statistic; at 10 µM; stronger effect = higher value; cells stimulated with TPA for 15 min.
The target of assay [5] is Voltage-gated potassium channel subunit beta-2 (Rattus norvegicus) (UniProt P62483). Nature of the assay: inhibitors of rat Kvbeta2 reductase activity – biochemical, NADPH fluorescence, primary screen (AID 622;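 active = fluorescence slope higher than the sample average by over 3 SD, cut at about -0.22 in these data, passing the limit was not always enough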;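 also: slope of raw intensity against log time taken from 70 to 1610 s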). The note with it: recombinant KvBeta, 4-cyanobenzaldehyde reduction, at 10 µM, stronger effect = higher value.
Assay [6] has the same target. Nature of the assay: enhancers of rat Kvbeta2 NADPH turnover – biochemical, NADPH fluorescence, primary screen (AID 623;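 active = NADPH fluorescence slope more negative than the mean of all samples by about 3 SD, 99.7% confidence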;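 also: fluorescence intensity change per second fitted from 20 to 320 s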). The note with it: Recombinant KvBeta, NADPH fluorescence decrease slope, 10 min; at 10 µM; stronger effect = lower value.
Assay [7] deals with Alpha-2C adrenergic receptor (Homo sapiens) (UniProt P18825). The assay is described as follows: compounds altering alpha2C-coupled GIRK flux – cell-based, HEK293 alpha2C/GIRK1/2, thallium flux, primary screen (AID 624).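 Also: slope of fluorescence ratio to pre-addition baseline per second over 15 to 24 s.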 The note with it: thallium flux BTC fluorescence, at 10 µM, actives lie on both sides.
Assay [8] in a line: inhibitors of larval lipid processing in zebrafish, primary screen, whole organism, PED6 fluorescence, gall bladder and intestine (AID 686;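 active = a full or partial loss of lipid-probe fluorescence in the fish gall bladder, intestine or both, judged by eye; inactive = no fluorescence loss, or compound toxic to the fish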;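 also: larvae 5 to 7 days old with five fish per well; signal comes from phospholipase A2 cleavage of quenched PED6 carried via bile; overnight exposure to compound and PED6 before scoring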). The settings on record: Zebrafish larvae PED6 lipid processing, fluorescence scoring; screened at 20 µM (by protocol). The method, boiled down:
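System: live zebrafish larvae aged 5-7 days, whole organism; measure: graded gall bladder and intestinal fluorescence inhibition per well; incubation: overnight exposure; reagent: ingested quenched lipid PED6 at 100 nM; signal: By-eye fluorescence microscopy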

Assay [9] is described as follows: loss of swimming-algae plug formation – whole organism, Chlamydomonas reinhardtii, WT vs cilia-less mutant, absorbance, 96-well, primary screen (AID 463189;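 active = inhibition at or above 50% relative to wild type and mutant plate controls; inactive = inhibition below 50%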;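 also: 0% = wild type cc124 cells in DMSO and 100% = ciliumless bld1 mutant cells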). The settings on record: Chlamydomonas reinhardtii gravitaxis, OD600 absorbance, 2 days; at 10 µM; stronger effect = higher value.
The mark [10] stands for this setting: measured here: cell density z-score.
[11] abbreviates: measured here: nuclear c-Myc green intensity z-score.
The mark [12] stands for this setting: measured here: nuclear pErk red intensity z-score, stronger effect = higher value.

Activity calls are given as the source filed them.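 The calls were made as follows, unless noted: active = fluorescence slope after compound addition differing from the mean of all screened samples at 99.7% confidence, in either direction; inactive = the rest.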

Chain of Voltage-gated potassium channel subunit beta-2 (Rattus norvegicus) (P62483 whole entry, looked up): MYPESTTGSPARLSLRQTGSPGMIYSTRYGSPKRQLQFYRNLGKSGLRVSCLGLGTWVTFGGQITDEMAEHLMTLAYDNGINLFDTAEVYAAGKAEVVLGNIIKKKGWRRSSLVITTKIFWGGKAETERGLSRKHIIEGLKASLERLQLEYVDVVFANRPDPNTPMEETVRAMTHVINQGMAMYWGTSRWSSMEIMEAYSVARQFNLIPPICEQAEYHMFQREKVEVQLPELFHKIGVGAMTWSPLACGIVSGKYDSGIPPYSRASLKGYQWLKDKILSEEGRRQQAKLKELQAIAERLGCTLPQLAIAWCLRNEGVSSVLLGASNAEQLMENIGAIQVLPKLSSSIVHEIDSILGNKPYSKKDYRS
Chain of Dual specificity protein phosphatase 6 (Homo sapiens) (Q16828 whole entry, looked up): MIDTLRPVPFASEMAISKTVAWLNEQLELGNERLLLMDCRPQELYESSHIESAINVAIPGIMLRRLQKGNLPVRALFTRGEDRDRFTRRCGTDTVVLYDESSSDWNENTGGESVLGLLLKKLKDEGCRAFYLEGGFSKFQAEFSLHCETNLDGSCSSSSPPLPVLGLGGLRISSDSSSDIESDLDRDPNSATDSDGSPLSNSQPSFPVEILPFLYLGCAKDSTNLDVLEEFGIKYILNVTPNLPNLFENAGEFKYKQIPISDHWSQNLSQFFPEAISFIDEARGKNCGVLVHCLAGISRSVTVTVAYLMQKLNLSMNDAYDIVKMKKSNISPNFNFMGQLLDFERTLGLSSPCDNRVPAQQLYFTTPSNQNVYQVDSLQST
Chain of Alpha-2C adrenergic receptor (Homo sapiens) (P18825 whole entry, looked up): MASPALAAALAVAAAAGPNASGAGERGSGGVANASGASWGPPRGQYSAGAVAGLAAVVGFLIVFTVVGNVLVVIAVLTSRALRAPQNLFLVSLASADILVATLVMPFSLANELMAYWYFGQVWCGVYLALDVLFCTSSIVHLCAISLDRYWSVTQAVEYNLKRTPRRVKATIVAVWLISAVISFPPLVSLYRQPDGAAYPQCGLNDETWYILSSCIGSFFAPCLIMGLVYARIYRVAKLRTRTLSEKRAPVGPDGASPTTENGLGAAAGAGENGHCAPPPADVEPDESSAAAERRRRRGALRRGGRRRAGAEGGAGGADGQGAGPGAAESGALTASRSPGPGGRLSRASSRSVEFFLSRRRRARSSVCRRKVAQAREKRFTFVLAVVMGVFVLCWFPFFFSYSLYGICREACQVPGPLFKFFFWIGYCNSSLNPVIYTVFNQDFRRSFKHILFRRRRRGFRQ

Consider `CCOc1cc(CN2CCOCC2)cc(C(C)=O)c1`, for which the cell count in [1] was 617. Moreover, the inhibition (as a rule, the change of the read-out against control, counted positive when it falls) is -3.9% (inactive) in assay [1], -113% (inactive) in assay [2], 15.1% (inactive) in assay [4] and 38.5% (inactive) in [9]. This molecule had a nuclei count in assay [2] of 110%. The z-score in assay [3] (setting [10]) is 1.86; in assay [3] (setting [11]), 1.2; in assay [3] (setting [12]), -0.466. Besides, in [5], the fluorescence slope is -0.573 (inactive). Further, the NADPH fluorescence slope in assay [6] is -1.5e-05 (inactive). Moreover, the slope in assay [7] is 0.00527 (inactive). For the same molecule, in [8], the call was inactive.
For the molecule `CC1CN(C2CCN(S(=O)(=O)Cc3ccccc3)CC2)CC(C)O1` (stereo unspecified), the cell count in [1] was found to be 355. The inhibition in [1] is -15.2% (inactive); in assay [2], -254% (inactive); in [4], 5.57% (inactive); in assay [9], 32.6% (inactive). Moreover, the nuclei count in assay [2] amounted to 179%. For the same molecule, the z-score was 0.356 in assay [3] (setting [10]), 0.313 in [3] (setting [11]) and 0.176 in assay [3] (setting [12]). Moreover, the fluorescence slope in assay [5] is -0.391 (inactive). Besides, in [6], the NADPH fluorescence slope is -1.6e-05 (inactive). In [7], the slope was 0.00538 (inactive). In addition, the call in assay [8] was inactive.
Regarding `CC1(C)Cc2c(C#N)c(NCCc3ccccc3)nc(-c3ccco3)c2CO1`, the cell count in assay [1] was determined as 585. Further, the inhibition in assay [1] was -9.7% (inactive); in [2], -33.8% (inactive); in assay [4], 22.3% (inactive); in assay [9], 34.4% (inactive). Also, the nuclei count in assay [2] was found to be 184%. The z-score was 0.597 in assay [3] (setting [10]), -1.77 in assay [3] (setting [11]) and 0.237 in assay [3] (setting [12]). In assay [5], the fluorescence slope was -0.122 (inactive). The NADPH fluorescence slope in assay [6] was 5.1e-06 (inactive). Further, the slope in assay [7] is 0.00499 (inactive). Besides, the call in assay [8] was inactive.
`CN1C(=O)C2(N=c3ccccc3=N2)c2ccccc21`: the cell count in assay [1] amounted to 527. The inhibition is -4.5% (inactive) in [1], -152% (inactive) in [2], 7.73% (inactive) in [4] and 9.55% (inactive) in [9]. The molecule further gave a nuclei count in assay [2] of 209%. The values for the z-score in [3] (setting [10]), in [3] (setting [11]) and in [3] (setting [12]) were -0.677, 0.303 and 0.421, respectively. The fluorescence slope in assay [5] was -0.482 (inactive). In assay [6], the NADPH fluorescence slope was -4.4e-05 (inactive). The slope in assay [7] was 0.00491 (inactive). In addition, the molecule was called inactive in assay [8].
For the molecule `Fc1cnc(N2CCOCC2)nc1NCc1ccccc1`, the cell count in assay [1] is 649. The inhibition in assay [1] was -2.3% (inactive); in assay [2], 32.4% (inactive); in assay [4] it was 6.51% (inactive); in [9] it was 0.319% (inactive). The molecule also returned a nuclei count in assay [2] of 156%. For the same molecule, the z-score in assay [3] (setting [10]) is -0.315; in [3] (setting [11]) it was 0.582; in assay [3] (setting [12]), 0.114. Besides, in assay [5], the fluorescence slope is -0.388 (inactive). In assay [6], the NADPH fluorescence slope was -5.9e-05 (inactive). In addition, in [7], the slope is 0.00592 (inactive). For the same molecule, in assay [8], the outcome was inactive.
For the molecule `Cc1occc(=O)c1OC(=O)Nc1ccccc1`, the cell count in [1] is 477. The inhibition was -8.6% (inactive) in [1], -106% (inactive) in assay [2], 14% (inactive) in assay [4] and -3.66% (inactive) in assay [9]. Besides, in assay [2], the nuclei count was 154%. Moreover, the values for the z-score in assay [3] (setting [10]), in assay [3] (setting [11]) and in assay [3] (setting [12]) were -0.12, 2.47 and -1.69, respectively. The fluorescence slope in [5] is -0.524 (inactive). Also, in assay [6], the NADPH fluorescence slope was -2.3e-05 (inactive). Moreover, in [7], the slope was 0.00424 (inactive). Also, the result in assay [8] was inactive.
`N#CCCN(CCC#N)c1nnc(-c2ccccc2)s1`: the cell count in [1] was 391. The inhibition in assay [1] was -3.1% (inactive); in assay [2], -60.9% (inactive); in [4], 17% (inactive); in [9] it was 27.2% (inactive). Also, the nuclei count in assay [2] came out at 159%. For the same molecule, the z-score is 1.49 in [3] (setting [10]), 1.59 in assay [3] (setting [11]) and -1.79 in assay [3] (setting [12]). Besides, the fluorescence slope in [5] was -0.384 (inactive). In [6], the NADPH fluorescence slope was -3.6e-05 (inactive). Further, in assay [7], the slope was 0.00496 (inactive). Besides, the outcome in assay [8] was “inactive; toxic”.
